From ChEMBL document CHEMBL4513216, “Probing the Open Global Health Chemical Diversity Library for Multistage-Active Starting Points for Next-Generation Antimalarials” (ACS Infect Dis, 2020)

Test: Toxicity liver stage against HepG2, at 10uM
Type: cell-based
Set-up: test concentration 10 uM, cell line HepG2-A16-CD81EGFP
Conditions: human, HepG2-A16-CD81EGFP cells; read-out: INHIBITION
In short: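 Uninfected HepG2-A16-CD81EGFP cells, 3 × 10^3 per well, 1536-well, plated on prespotted compound at 10 μM final, parasite-free screening media added to match infected plates; puromycin 10 μM positive, DMSO 0.5% negative; run in parallel with 48 h PbLuc assay at 37 °C, 5% CO2; viability by CellTiter-Glo luminescence, normalized to controls.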

Point of comparison: `OCC(CO)N1CCC(c2nnc(Cn3ccnc3)n2C2CC2)CC1`, cytotoxicity at 10 µM -4.36%. Against it:
- CCOCCN(C)C(=O)Nc1cccc2c1CCN(CC)C2 — lower, -49.3%
- O=C1CC(c2cccs2)c2sc(C(=O)O)c(-c3ccccc3)c2N1 (stereo unspecified) — higher, -1.66%
- CC(C)NC(=O)CC1COC2(CCN(Cc3cccs3)CC2)C1 (stereo unspecified) — higher, 4.57%
- Cc1nnc2n1CCN(CC(=O)NC(C)c1cccc3ccccc13)C2 (stereo unspecified) — higher, 7.15%
- Cc1cc(C(=O)N2CCCC3(COCCN(c4ncccn4)C3)C2)[nH]n1 (stereo unspecified) — higher, -3.58%
- CC1CCN(S(=O)(=O)N2CCCC(c3cccc(C(=O)O)c3)C2)CC1 (stereo unspecified) — lower, -13.3%
- CC(=O)N1CCCn2nc(CNS(=O)(=O)Cc3ccccc3)cc2C1 — lower, -6.19%
- Cc1ccnc(NCC2(N(C)C)CCOCC2)n1 — higher, 3.81%
- Cc1ccc(C(=O)NCCCNc2ccc(C(F)(F)F)cn2)cc1 — higher, -2.34%
- CCN(C)S(=O)(=O)NCC1CCCN(Cc2ccccc2F)C1 (stereo unspecified) — higher, -1.22%
- COc1cc(N2C[C@H]3CCC[C@@H](CN(C)C)[C@H]3C2)ncn1 — lower, -78.3%
- CCOc1ccc2[nH]c(=O)c(CN3CCCCC3C)cc2c1 (stereo unspecified) — higher, -0.895%
- O=C(c1cccc(CO)n1)N1CCCC1c1nc2cc(F)ccc2[nH]1 (stereo unspecified) — higher, -1.26%
- O=C(CNc1cc(-n2cnnn2)ccc1F)Nc1cc(F)ccc1F — higher, -4.09%
- CCC(C)C(=O)NCc1ccn(-c2ccc(F)cc2)n1 (stereo unspecified) — higher, -2.42%
- COc1ccc(-c2noc([C@@H]3C[C@@H](O)CN3C3CCCCC3)n2)cc1 — higher, 3.25%
- CSCCC1c2nc[nH]c2CCN1Cc1cncn1C (stereo unspecified) — higher, 13.3%
- CC1(C)CNC(=O)c2nc(-c3n[nH]c(=O)[nH]3)[nH]c2C1 — higher, -4.07%
- O=C1NC2(CCN(CCc3ccccc3)CC2)CC1c1ccccc1 (stereo unspecified) — lower, -48.6%
- CC(Cn1cccn1)NC(=O)NCc1cccnc1 (stereo unspecified) — higher, -0.088%
- CN1CCn2c(-c3cnn(C)c3)cnc2C12CCN(CC1CC1)CC2 — higher, 7.55%
- CC(C)c1nnc2n1CC(CNCc1ccc3c(c1)OCCO3)CC2 (stereo unspecified) — lower, -5.92%
- COCCNc1nc(C)nc2c1CCN(CC1CCC(N)CC1)CC2 (stereo unspecified) — higher, -2.84%
- COc1ncc(C2CC(=O)NCc3nc4ccccn4c32)cn1 (stereo unspecified) — lower, -9.75%
- CCc1nc(NS(=O)(=O)c2ccc(F)cc2C)no1 — lower, -10.9%
- CC(c1cccnc1)N(C)Cc1csc(-c2ccccn2)n1 (stereo unspecified) — lower, -10.4%
- COc1ccccc1CN(CC1CCCO1)C(=O)c1csnn1 (stereo unspecified) — higher, -0.636%
- CCN(CC)C(=O)c1ccc(CNc2ncc(C#N)cc2Cl)cc1 — higher, 5.87%
- Cc1nnc(CN(C)C2CCN(c3cccc(-c4cscn4)c3)CC2)o1 — lower, -7.3%
- COC(=O)CNC(=O)c1sccc1N(C)S(=O)(=O)c1ccc(Cl)cc1 — lower, -15.4%
- COCC(=O)Nc1ccccc1Sc1c(C)n[nH]c1C — lower, -10.2%
- CN(C)C(=O)CN1CCC2(CC1)COc1ccccc1S(=O)(=O)N(C)C2 — higher, -0.259%
- COc1c(CNCCC(=O)NC2CCCC2)c(C(C)C)nn1C — lower, -4.41%
- Cc1cccc(-c2ccc(C(=O)NCC3CCOC3)c(=O)[nH]2)c1 (stereo unspecified) — lower, -9.66%
- Cn1ccc(CN2CCC(CN3CCOCC3)CC2)cc1=O — lower, -11%
- Cc1nc(C)n(CC2CCCN2Cc2cn(-c3ccccc3)nn2)n1 (stereo unspecified) — higher, 3.87%
- CCc1cnc(C)nc1NCCSc1nnc(C)n1CC — higher, -4.19%
- COCCn1ccnc1-c1[nH]cnc1C — lower, -18.4%
- O=C(NCCCOCC1CCCO1)c1cccnc1N1CCCC1 (stereo unspecified) — higher, 12.4%
- Cc1cnn(CC(C)NCc2ccc(C#N)cc2F)c1 (stereo unspecified) — lower, -7.44%
- CS(=O)(=O)N1CCOCC2(CN(Cc3ccccn3)CCO2)C1 (stereo unspecified) — higher, 3.42%
- Cc1ccnn1CCC(=O)N(Cc1ccsc1)CC(C)C — lower, -57.4%
- COc1cccc(-c2ncc(CN3CCOCC(O)C3)s2)c1 (stereo unspecified) — lower, -7.19%
- Cc1cc2cc(C(=O)N3CC[C@H](O)[C@]4(CCCO4)C3)ccc2o1 — higher, 1.01%
- O=C(CSC1CCc2ccccc2NC1=O)NCCO (stereo unspecified) — higher, 5.52%
- CO[C@H]1COCCN(C(=O)c2cc(C)oc2C(F)(F)F)C1 — lower, -12.1%
- CCOC[C@H]1CC[C@H]2[C@H](CCN2Cc2c(C)noc2C)O1 — higher, 3.23%
- CC[C@H]1NCCC[C@]12CCC(=O)N2Cc1ccncc1 — higher, 6.29%
- Cc1ccc(S(=O)(=O)NC(=O)C2(c3ccc(F)cc3)CCC2)c(C)c1 — higher, -1.09%
- CC(C)OCCNC1(c2ccc(Cl)cc2)CCOCC1 — higher, 5.5%
- OCCN(CCO)Cc1ccc(Br)c2cccnc12 — higher, 0.14%
- Cc1csc(C2(NCc3ccc(OCC(F)F)cc3)CCCC2)n1 — higher, 2.15%
- CCN1C(=O)C[C@@H]2[C@@H]1CCN2S(=O)(=O)Cc1ccc(C)cc1 — lower, -6.22%
- COCC(c1cccc(C(F)(F)F)c1)N(C)C(=O)c1cnccn1 (stereo unspecified) — lower, -11.7%
- O=C(CCc1ccccc1)N1CCC(c2n[nH]c(C3CC3)n2)CC1 — lower, -5.35%
- COCC1c2c(cnn2C)CCN1Cc1ccc(C)cc1 (stereo unspecified) — higher, 45%
- CCNc1cc2c(nn1)CCN(C(=O)c1cc3c(s1)CCOC3)C2 — lower, -8.51%
- N#Cc1cnc2ccccc2c1N1CCC(C(=O)O)CC1 — higher, 4.28%
- COCCNC(=O)c1cc(COc2cncc(Cl)c2)on1 — higher, 0.141%
- Cc1nc(CCC(N)=O)cc(C2CCCN2S(C)(=O)=O)n1 (stereo unspecified) — lower, -5.32%
- Cn1cc(C#N)cc1C(=O)N1CCC2(CCCN(CC3CCC3)C2=O)C1 (stereo unspecified) — higher, -4.3%
- O=C(O)C1(Oc2ccc3ccccc3c2)CCN(c2ccncc2)CC1 — higher, 0.542%
- CCCC(=O)N1CCC(c2nc(O)c3c(n2)CCN(C2CCCC2)C3)C1 (stereo unspecified) — higher, 9.34%
- CN1CCC(N(C)C(=O)Nc2ccc(Cl)cc2)CC1 — higher, -0.211%
- Cc1ccc(CN(CC(=O)N2CCOC(C)C2)C2CC2)cc1 (stereo unspecified) — lower, -11.9%
- COCCN(C)C1COC2(CCN(Cc3ccccn3)CC2)C1 (stereo unspecified) — lower, -73.4%
- O=C(NC[C@@H]1CCCO1)c1cc(Br)cnc1N1CCCCC1 — higher, -1.69%
- Cc1cc(C(N)=O)ccc1NC(=O)c1nc(N2CCCC2)ncc1Cl — lower, -8.94%
- CCc1nnsc1C(=O)N1CCCN(Cc2ccc(F)cc2)CC1 — higher, -3.69%
- COc1ccc(-c2noc(CN3CCN(c4cnccn4)CC3)n2)cc1 — higher, 6.58%
- c1cnn(CC2CCCN2c2ncnc3sccc23)c1 (stereo unspecified) — higher, 38.1%
- CC(=O)Nc1ccc(CN2C[C@@H]3CC[C@H]2CN(c2ncccn2)C3)cc1 — higher, -0.0298%
- COC1COC2(CCN(Cc3ccccc3Cl)CC2)C1 (stereo unspecified) — lower, -14.1%
- Cc1cc(C)n(C2CCCN(C(=O)CCNc3ncccn3)C2)n1 (stereo unspecified) — higher, -2.53%
- NC(=O)C1CCN(C(=O)c2ccc(Cn3cc(Br)cn3)cc2)CC1 — lower, -6.24%
- Cc1cnn(CC(C)NCc2nc(-c3ccccn3)no2)c1 (stereo unspecified) — higher, 0.234%
- CCCn1ccnc1CN1CCc2[nH]cnc2C1Cc1ccccc1 (stereo unspecified) — lower, -15.8%
- Cc1ccc(-c2ccnc(NC(C)c3n[nH]c(C)n3)n2)c(C)n1 (stereo unspecified) — higher, 2.83%
- O=C(NCc1cccnc1N1CCCCC1)c1ccc2c(c1)OCO2 — higher, -3.76%
- CCc1cnc(N2CC[C@H]3[C@@H]2CCC(=O)N3CC2CCOCC2)nc1 — higher, 4.28%
- Cc1cccnc1C(=O)N1CCCC(c2[nH]ncc2S(C)(=O)=O)C1 (stereo unspecified) — higher, 7.58%
- Cc1occc1C(=O)N1CCC[C@]2(C[C@@H](OCc3ccccn3)CO2)C1 — lower, -72.4%
- Cc1ccc2c(ccn2CC(=O)NC[C@@H]2CCCN3CCCC[C@H]23)c1 — higher, 0.097%
- COCCCC(=O)NS(=O)(=O)c1ccc2c(c1)OCCCO2 — higher, -2.77%
- CN1CCCC(Cc2cncc(C(=O)N3CCOCC3)c2)C1 (stereo unspecified) — higher, 6.32%
- Cc1nc(CN2C(=O)CC[C@@H]3[C@H]2CCN3C2CCOC2)cs1 (stereo partly specified) — lower, -141%
- O=C(Nc1ccccc1OCCc1ccccn1)N1CCOCC(O)C1 (stereo unspecified) — higher, 4.25%
- CCc1nc(C)c(CC(=O)N2CCC3(CC2)OCCCC3OC)c(=O)[nH]1 (stereo unspecified) — higher, -0.506%
- Cc1noc(C)c1CN(C)CC1CCCN1c1cccnn1 (stereo unspecified) — higher, 0.746%
- CC(C(=O)N(Cc1ccc(C#N)cc1)CC(F)(F)F)S(C)(=O)=O (stereo unspecified) — higher, -2.6%
- Cc1nc(C2CCCN2C(=O)c2cc3c(s2)CCC3)no1 (stereo unspecified) — lower, -6.82%
- NC(=O)c1nc2c(s1)CCN(C(=O)Nc1ccccc1)CC2 — higher, 12.5%
- COCCN(CCC#N)S(=O)(=O)c1ccc(F)cc1F — higher, -3.54%
- CCOc1no[n+]([O-])c1-c1ccccc1 — lower, -6.59%
- CCOc1ccccc1C(=O)Oc1cc(=O)n2cccc(C)c2n1 — higher, 22.1%
- Cc1nn(C)c(N(C)C)c1CNCCCN(C(C)C)S(C)(=O)=O — higher, 1.07%
- CNC(=O)NC(=O)CNc1cc(C(=O)OC)cc(C(F)(F)F)c1 — higher, -0.0264%
- CC1(C)CNC(=O)c2nc(CCN3CCC(O)CC3)[nH]c2C1 — lower, -10.4%
- CN(Cc1ccoc1)C(=O)CN1C(=O)OC(C)(C)C1=O — lower, -128%
- Cc1cncc(C(=O)N2CCCC(O)(CN(C)C)CC2)c1 (stereo unspecified) — higher, 6.22%
- N#CCCNC(=O)CN1CCC(c2cc3ccccc3[nH]2)CC1 — higher, 0.91%
- CN(Cc1nnc(C2CC2)n1C)C1CCN(Cc2ccon2)C1 (stereo unspecified) — lower, -9.04%
- c1ccc(CO[C@@H]2CN(Cc3ccoc3)[C@@H]3COC[C@@H]32)nc1 — lower, -105%
- CNC(=O)N1CCC2(COCc3c(C)nc(NCc4ccco4)nc32)C1 (stereo unspecified) — higher, 11.2%
- NS(=O)(=O)Cc1ccc(CNC(=O)NCC2CCOC2)cc1 (stereo unspecified) — higher, 1.18%
- CNC(=O)C1CN(c2ncccn2)CCN1Cc1ccccc1 (stereo unspecified) — higher, 14.3%
- CCc1n[nH]c(C2CN(CCc3ccncc3)CCO2)n1 (stereo unspecified) — higher, 2.17%
- CN1CC(=O)N(c2ccsc2)CC12CCN(C(=O)N1CCCC1)C2 (stereo unspecified) — lower, -72.6%
- Cc1cc(NC(=O)Nc2ccc3c(ccn3CCN(C)C)c2)n(C)n1 — higher, 3.38%
- CCc1nnsc1C(=O)NCCCC(CC)(CC)C1OCCO1 — higher, 5.95%
